According to ChEMBL document CHEMBL2434890, “Design, synthesis and structure-activity relationship of novel quinoxaline derivatives as cancer chemopreventive agent by inhibition of tyrosine kinase receptor” (Eur J Med Chem, 2013):

Key:
Type in all cases: cell-based
[1] = Inhibition of TRK in human MCF7 cells after 48 hrs by ELISA
How it was run: (§1)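 HepG2 or MCF-7 cells, kept in DMEM with 10% heat-inactivated FCS and penicillin, seeded at 0.50×10⁶ per flask and treated 48 h at 37 °C, 5% CO₂ with compound in DMSO (2.5–40 μg/ml). Cells were homogenized in saline. TRK level was measured by double-antibody sandwich ELISA (OD 450 nm) against a standard curve, in triplicate. IC50 = 50% reduction of TRK relative to untreated cells.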

[2] = Inhibition of TRK in human HepG2 cells after 48 hrs by ELISA; how it was run: as §1
[3] = test system: Raji; test: Inhibition of TPA-induced EBV early antigen activation infected in human Raji cells after 48 hrs by immunofluorescence method relative to control; details: human gammaherpesvirus 4
[4] = test system: Raji; test: Inhibition of TPA-induced EBV early antigen activation infected in human Raji cells assessed as antigen activity at 10 mol ratio/TPA after 48 hrs by immunofluorescence method relative to control; set-up: scale not given: the % may be the effect or the level left; details: human gammaherpesvirus 4
[5] = test system: Raji; test: Inhibition of TPA-induced EBV early antigen activation infected in human Raji cells assessed as antigen activity at 100 mol ratio/TPA after 48 hrs by immunofluorescence method relative to control; set-up: scale not given: the % may be the effect or the level left; details: human gammaherpesvirus 4
[6] = test system: Raji; test: Inhibition of TPA-induced EBV early antigen activation infected in human Raji cells assessed as antigen activity at 500 mol ratio/TPA after 48 hrs by immunofluorescence method relative to control; set-up: scale not given: the % may be the effect or the level left; details: human gammaherpesvirus 4
[7] = Cytotoxicity against human Raji cells assessed as cell viability at 1000 mol ratio/TPA after 48 hrs by trypan blue staining method; details: read-out: Activity
How it was run: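 Raji cells were treated as in the EBV-EA assay: 48 h at 37 °C with 4 mM n-butyric acid, […] and compound in DMSO (ca. 0.7%), dosed by mol ratio to TPA. Viability of the treated cells was determined by trypan blue staining.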

[8] = test system: Raji; test: Inhibition of TPA-induced EBV early antigen activation infected in human Raji cells assessed as antigen activity at 1000 mol ratio/TPA after 48 hrs by immunofluorescence method relative to control; set-up: scale not given: the % may be the effect or the level left; details: human gammaherpesvirus 4

SMILES | IC50 [1] | IC50 [2] | inhibition [3] | Activity [4] [%] | Activity [5] [%] | Activity [6] [%] | viability at 48 h, 1000 mol ratio/TPA [7] [%] | Activity [8] [%]
CC(C)=NNc1nc2ccccc2[nH]c1=O | 17.2 nM | 15 nM | Dose-dependent effect | 100 | 77 | 45 | 60 | 13.2
C=CCn1c(=O)c(N/N=C/c2c(OC)cccc2OC)nc2ccccc21 | 4.15 nM | 3.5 nM | Dose-dependent effect | 100 | 73.5 | 42 | 60 | 10.8
CC1(C)CC[C@]2(C(=O)O)CC[C@]3(C)C(=CC[C@@H]4[C@@]5(C)CC[C@H](O)C(C)(C)[C@@H]5CC[C@]43C)[C@@H]2C1 [OLEANOLIC_ACID] |  |  |  | 100 | 80 | 30 | 70 | 12.7
CCOC(=O)Cn1c(=O)c(N/N=C/c2c(OC)cccc2OC)nc2ccccc21 | 4.6 nM | 4.1 nM | Dose-dependent effect | 100 | 75.6 | 45.7 | 60 | 13.5
COc1cccc(OC)c1/C=N/Nc1nc2ccccc2[nH]c1=O | 8.75 nM | 7.5 nM | Dose-dependent effect | 100 | 81 | 46.6 | 60 | 16.8
O=C1CCC(=O)N(c2nc3ccccc3[nH]c2=O)N1 |  |  | Dose-dependent effect | 100 | 82.8 | 47.7 | 60 | 16.7
Oc1nc2ccccc2n2cnnc12 | Not Active | Not Active | Dose-dependent effect | 100 | 84.2 | 48.2 | 60 | 18.6
Oc1nc2ccccc2n2c(O)nnc12 | 30 nM | 25 nM | Dose-dependent effect | 100 | 79.1 | 47.2 | 60 | 15.6
O=c1[nH]c2ccccc2nc1Cl |  |  | Dose-dependent effect | 100 | 80.2 | 48.5 | 50 | 16.7
Oc1nc2ccccc2nc1O | Not Active | Not Active | Dose-dependent effect | 100 | 78.5 | 46.8 | 60 | 14.2
COc1cccc2c1C(=O)c1c(O)c3c(c(O)c1C2=O)C[C@@](O)(C(=O)CO)C[C@@H]3O[C@H]1C[C@H](N)[C@H](O)[C@H](C)O1 [DOXORUBICIN] | 3.2 nM | 2.5 nM |  |  |  |  |  | 
O=C1CN2C(=NN1)C(=O)Nc1ccccc12 |  |  | Dose-dependent effect | 100 | 78 | 46.3 | 60 | 13.6
O=C(c1ccccc1)N1C(=S)NNC12Nc1ccccc1NC2=O (stereo not given) | Not Active | Not Active | Dose-dependent effect | 100 | 85.2 | 49.1 | 60 | 19.1
O=C1Nc2ccccc2N2C(O)=CNN=C12 |  |  | Dose-dependent effect | 100 | 77.6 | 46 | 60 | 13.2
O=C1CC(=O)N(c2nc3ccccc3[nH]c2=O)N1 |  |  | Dose-dependent effect | 100 | 83.9 | 48 | 60 | 17.5
C=CCn1c(=O)c(N/N=C/c2ccc(N(C)C)cc2)nc2ccccc21 | 2.9 nM | 2.65 nM | Dose-dependent effect | 100 | 73.2 | 41.6 | 60 | 10.1
N=c1c(O)nnc2c(=O)[nH]c3ccccc3n12 | 20.2 nM | 18 nM | Dose-dependent effect | 100 | 79 | 47.1 | 60 | 15
NNc1nc2ccccc2[nH]c1=O | 10.2 nM | 9 nM | Dose-dependent effect | 100 | 78.1 | 46.5 | 60 | 14.9
O=c1[nH]c2ccccc2n2c(=O)c(O)nnc12 | 27.8 nM | 20 nM | Dose-dependent effect | 100 | 78.6 | 47 | 60 | 14.2
CN1C(=S)NNC12Nc1ccccc1NC2=O (stereo not given) |  |  | Dose-dependent effect | 100 | 84.6 | 48.3 | 60 | 18.7
CN(C)c1ccc(/C=N/Nc2nc3ccccc3[nH]c2=O)cc1 | 11.8 nM | 9.8 nM | Dose-dependent effect | 100 | 71.7 | 42.2 | 60 | 13.9
CCOC(=O)Cn1c(=O)c(N/N=C/c2ccc(N(C)C)cc2)nc2ccccc21 | 4.85 nM | 4.5 nM | Dose-dependent effect | 100 | 78.6 | 47.6 | 60 | 12.7
